The term EC50 denotes the concentration giving half of the maximal effect. Higher therefore signals a need for much substance.

Substitutions are numbered along the chain they refer to. Where only a bound is given, the exact number is not on record here.

Holding throughout (type): cell-based
For assay [1], the target named is T1, rat P2X2 receptor (rP2X2R) WT (Rattus norvegicus, UniProt P49653).
T1 sequence (P49653 1-472): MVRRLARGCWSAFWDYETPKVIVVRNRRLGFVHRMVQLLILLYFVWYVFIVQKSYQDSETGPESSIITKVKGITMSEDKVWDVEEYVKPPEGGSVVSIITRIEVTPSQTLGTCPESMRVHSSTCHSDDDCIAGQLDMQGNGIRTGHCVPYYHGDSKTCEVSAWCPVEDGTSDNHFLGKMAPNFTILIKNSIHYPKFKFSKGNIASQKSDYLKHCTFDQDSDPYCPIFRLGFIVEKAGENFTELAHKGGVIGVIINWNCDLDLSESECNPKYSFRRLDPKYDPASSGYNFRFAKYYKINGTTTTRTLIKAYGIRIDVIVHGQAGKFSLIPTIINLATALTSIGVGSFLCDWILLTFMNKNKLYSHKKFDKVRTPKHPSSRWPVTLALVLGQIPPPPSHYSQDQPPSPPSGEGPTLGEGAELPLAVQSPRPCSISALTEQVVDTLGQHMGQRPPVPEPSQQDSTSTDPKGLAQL
In a few lines:
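Collagenase-digested Xenopus oocytes were injected with WT rP2X2 mRNA (30 ng) and kept in L-15 at 18°C. Two-electrode voltage clamp was done 1–2 days later at −40 mV in ND96 (pH 7.4). Agonists were freshly dissolved in ND96 at pH 7.4. Responses were normalised to 1 mM ATP current in the same cell, and Hill fits gave EC50 and nH. Relative efficacy is the agonist maximal current versus 1 mM ATP. Results are mean ± SEM, compared by one-way ANOVA with Dunnett's test.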

The next assay concerns the target T2, rP2X2 Lys69Gln (Rattus norvegicus, UniProt P49653, K69Q).
T2 sequence (P49653 1-472 K69Q): T1 sequence (P49653 1-472) with K69Q
The assay is described as follows: Two-electrode voltage clamp, oocytes expressing rP2X2 Lys69Gln. As to conditions: for EC50: EC50, Lys69Gln. The gist of the method:
(§1)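 Mutations were made by site-directed mutagenesis. Xenopus oocytes were injected with rP2X2 mRNA and incubated in L-15 at 18°C. Two-electrode voltage clamp was done 1–2 days later at −40 mV under ND96 perfusion (pH 7.4). ATP concentration-response currents were normalised and fitted to a one-component Hill equation for EC50 and Hill coefficient. Results are mean ± SEM, tested by one-way ANOVA with Dunnett's test against WT.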

In the next assay the target is T3, rP2X2 Val96Vah (Rattus norvegicus, UniProt P49653).
T3 sequence (P49653 1-472): T1 sequence (P49653 1-472)
The assay is described as follows: Two-electrode voltage clamp, oocytes expressing rP2X2 Val96Vah. In a few lines:
(§2)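 The backbone ester was introduced by nonsense suppression. TAG-mutant rP2X2 mRNA was co-injected into Xenopus oocytes with tRNA enzymatically aminoacylated with 2-hydroxyisovaleric acid. Uncharged tRNA co-injection served as the negative control. After incubation at 18°C, two-electrode voltage clamp was done at −40 mV in ND96 (pH 7.4). ATP concentration-response data were normalised and Hill-fitted for EC50 and nH, given as mean ± SEM.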
Background: Two-electrode voltage clamp holds a large cell at a set potential and records current.

The target in a further assay is T4, rP2X2 Lys308Arg (Rattus norvegicus, UniProt P49653, K308R).
T4 sequence (P49653 1-472 K308R): T1 sequence (P49653 1-472) with K308R
The assay is described as follows: Two-electrode voltage clamp, oocytes expressing rP2X2 Lys308Arg. The gist of the method: as §1

For the next assay, the target named is T5, rP2X2 Arg290Lys (Rattus norvegicus, UniProt P49653, R290K).
T5 sequence (P49653 1-472 R290K): T1 sequence (P49653 1-472) with R290K
The assay is described as follows: Two-electrode voltage clamp, oocytes expressing rP2X2 Arg290Lys. In a few lines: as §1

In the next assay the target is T6, rP2X2 Ile185Vah (Rattus norvegicus, UniProt P49653).
T6 sequence (P49653 1-472): T1 sequence (P49653 1-472)
The assay is described as follows: Two-electrode voltage clamp, oocytes expressing rP2X2 Ile185Vah. In a few lines:
as §2

As to `Nc1ncnc2c1ncn2[C@@H]1O[C@H](COP(=O)(O)OP(=O)(O)OP(=O)(O)O)[C@@H](O)[C@H]1O` [ATP, Adenosine 5′-triphosphate], the EC50 in assay [1] was 32 ± 4 µM; on rP2X2 Lys69Gln, greater than 5000 µM; on rP2X2 Lys69Gln (mean ± SEM) it was 16600 µM; on rP2X2 Val96Vah it was 27 ± 2 µM; at rP2X2 Lys308Arg, 6000 µM; on rP2X2 Arg290Lys, 460 ± 60 µM. Moreover, the midpoint of the response at rP2X2 Ile185Vah (Ile185Vah, mean ± SEM), the EC50, lay at 460 ± 20 µM. In addition, the “nH (Hill coefficient)” value at rP2X2 Lys69Gln (Lys69Gln) was 2.4 ± 0.1. The “Effect of Vah incorporation on EC50 (in words)” value on rP2X2 Val96Vah (Val96Vah compared with WT) is recorded as “did not affect the ATP EC50”. Moreover, the “Fold increase in EC50 (decrease in sensitivity), Ile185Vah versus Ile185Val” value at rP2X2 Ile185Vah (Ile185Vah compared with Ile185Val) was found to be 20 fold.

(Values after paper PMC6605687 (The Journal of General Physiology, 2019).)
